Calls of active or inactive are those of the source. No cut-off for these calls is given here.
Key:
[1] = target: Quadruplex DNA; assay: Displacement of thiazole orange from wild-type telomeric 22 H2 G-quadruplex DNA (unknown origin) in presence of KCl by fluorescent intercalator displacement assay; assay type: nucleic-acid assay
In short: (§1)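 Target DNA (0.62 μM) was mixed with thiazole orange (1.24 μM) in 10 mM Tris, 50 mM KCl, pH 7.5, at 25 °C and titrated with compound. Fluorescence was excited at 501 nm and read at 520–680 nm. Displacement = 100 − (F/F0 × 100); EC50 was taken from displacement versus concentration. Each titration was run at least in triplicate.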

[2] = tested on: Calf thymus DNA; assay: Binding affinity to calf thymus DNA up to 80 uM in presence of KCl by electronic circular dichorism spectra analysis; assay type: nucleic-acid assay; conditions: Bos taurus
In short: (§2)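 DNA annealed at 4 μM (strand concentration) in 10 mM Tris, 50 mM KCl, pH 7.5, with or without 40% MPD. ECD spectra were read at 230–350 nm in a 10 mm cell under Peltier temperature control, without ligand and with increasing ligand (0–80 μM). Cotton effects were converted to mean residue ellipticity.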

[3] = target: Quadruplex DNA; assay: Displacement of thiazole orange from telomeric 22 H1 G-quadruplex DNA (unknown origin) in presence of KCl by fluorescent intercalator displacement assay; assay type: nucleic-acid assay; in short: as §1
[4] = tested on: Quadruplex DNA; assay: Binding affinity to telomeric 12 G-quadruplex DNA (unknown origin) assessed as increase in cotton effect amplitude up to 10 fold excess DNA concentration in presence of MPD by electronic circular dichorism spectra analysis; assay type: nucleic-acid assay
[5] = tested on: Quadruplex DNA; assay: Binding affinity to telomeric 22 H1 G-quadruplex DNA (unknown origin) assessed as increase in positive cotton effect at 295 nm at 40 to 80 uM by electronic circular dichorism spectra analysis; assay type: nucleic-acid assay; in short: as §2
[6] = tested on: Quadruplex DNA; assay: Binding affinity to telomeric 22 H1 G-quadruplex DNA (unknown origin) assessed as decrease in positive cotton effect at 260 nm at 40 to 80 uM by electronic circular dichorism spectra analysis; assay type: nucleic-acid assay; in short: as §2
[7] = tested on: Calf thymus DNA; assay: Binding affinity to calf thymus DNA in presence of KCl by UV-spectra analysis; assay type: nucleic-acid assay; conditions: Bos taurus
[8] = Selectivity ratio of EC50 for displacement of thiazole orange from wild-type telomeric 22 H2 G-quadruplex DNA (unknown origin) to EC50 for displacement of thiazole orange from telomeric 22 H1 G-quadruplex DNA (unknown origin); in short: as §1
[9] = tested on: Quadruplex DNA; assay: Binding affinity to wild-type telomeric 22 H2 G-quadruplex DNA (unknown origin) assessed as increase in positive cotton effect at 295 nm at 40 to 80 uM in presence of KCl by electronic circular dichorism spectra analysis; assay type: nucleic-acid assay; in short: as §2
[10] = tested on: Calf thymus DNA; assay: Stabilization of calf thymus DNA assessed as change in melting temperature at 5 uM by fluorescence assay; assay type: nucleic-acid assay; conditions: Bos taurus
[11] = tested on: Quadruplex DNA; assay: Stabilization of 5'Dabcyl/3'FAM labeled human telomeric sequence G-quadruplex DNA assessed as change in melting temperature at 5 uM in presence of KCl by fluorescence assay; assay type: nucleic-acid assay
In short: (§3)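 Labelled telomeric DNA, 0.25 μM strand, in 10 mM LiOH, pH 7.5 (H3PO4), 50 mM KCl, with increasing ligand. Samples were heated and cooled over 25–95 °C at 0.1 °C/s, held 5 min at 30 °C, then heated to 95 °C at 1 °C/min. Fluorescence excited at 488 nm, read at 520 nm. Tm from first derivative of melting profile; at least triplicate, errors ±0.3 °C.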

[12] = tested on: Quadruplex DNA; assay: Stabilization of 5'Dabcyl/3'FAM labeled human telomeric sequence G-quadruplex DNA assessed as change in melting temperature up to 30 uM in presence of KCl by fluorescence assay; assay type: nucleic-acid assay; in short: as §3
[13] = tested on: Quadruplex DNA; assay: Binding affinity to wild-type telomeric 22 H2 G-quadruplex DNA (unknown origin) assessed as decrease in positive cotton effect at 260 nm at 40 to 80 uM in presence of KCl by electronic circular dichorism spectra analysis; assay type: nucleic-acid assay; in short: as §2

SMILES	EC50 [1] [µM]	Activity [2]	EC50 [3] [µM]	Activity [4]	Activity [5]	Activity [6]	Activity [7]	Ratio EC50 [8]	Activity [9]	Activity [10]	Activity [11]	Activity [12]	Activity [13]
c1c2c(cc3c1OCO3)-c1cc3ccc4c(c3c[n+]1CC2)OCO4 [COPTISINE]	5.93	Active	12	Active	Active	Active	Active	2	Active	inactive	Active	Active	Active
COc1ccc2c(c[n+](C)c3c4cc5c(cc4ccc23)OCO5)c1OC [CHELERYTHRINE]	3.75	Active	2.59	–	Active	Active	Active	0.7	Active	inactive	Active	Active	Active
